In the library only some 0.95% were active in any assay of this set; here they are far more common.
CSN inh: inhibitors of CSN-mediated cullin deneddylation, primary screen, biochemical, fluorescence polarization, uHTS; COP9 signalosome complex subunit 5 (Homo sapiens), Q92905; Purified CSN, SCF-Nedd8-OG deneddylation; inhibition, % at 12.5 µM; actives 0.38% (n = 360,000);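 active means pattern-corrected inhibition above about 35%, with an unprinted fluorescence ratio check between 0.5 and 1.5, limit read from the data, passing the limit was not always enough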;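 further: 0% = enzyme with substrate and 100% = substrate without enzyme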
Target sequence (Q92905 whole entry, looked up, one chain of several): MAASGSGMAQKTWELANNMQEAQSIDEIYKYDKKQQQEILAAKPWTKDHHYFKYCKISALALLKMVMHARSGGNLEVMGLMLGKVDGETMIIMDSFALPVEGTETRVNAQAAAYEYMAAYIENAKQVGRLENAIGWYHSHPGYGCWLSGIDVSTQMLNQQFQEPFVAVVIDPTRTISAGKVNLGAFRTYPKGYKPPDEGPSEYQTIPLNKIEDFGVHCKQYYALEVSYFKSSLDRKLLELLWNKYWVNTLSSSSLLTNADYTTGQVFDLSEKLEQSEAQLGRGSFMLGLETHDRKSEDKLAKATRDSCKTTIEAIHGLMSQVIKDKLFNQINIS
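Test system: purified human Csn5 enzyme expressed in HEK293T cells. Amount: 0.24 nM enzyme. Reagent: SCFSkp2-Nedd8OG substrate at 10 nM final. Schedule: 90 min incubation of compound, enzyme and substrate at room temperature. Detection: fluorescence polarization. Read-out: % inhibition of substrate cleavage by Csn5.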
ASAP1 inh: inhibitors of human ASAP1 ArfGAP activity, primary screen, biochemical, fluorescence polarization; Arf-GAP with SH3 domain, ANK repeat and PH domain-containing protein 1 (Homo sapiens), …; ASAP1-stimulated ARF1 GTP hydrolysis, GDP FP detection; inhibition, % at 16.5 µM; actives 0.19% (n = 360,000); AID 624377, 2012; in the data active means inhibition above about 25%;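 further: 0% = vehicle with enzyme and substrate and 100% = no enzyme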
HNF4A DNA FP: change in binding of human HNF4A to DNA, primary screen, biochemical, fluorescence polarization, FITC-DNA; activity change, % at 10 µM; actives 0.3% (n = 360,000); 1 h; Hepatocyte nuclear factor 4-alpha (Homo sapiens), P41235; in the data active means activity change above about 30%, passing the limit was not always enough
ARFGAP1 inh: inhibitors of rat ARFGAP1 GAP activity, primary screen, biochemical, fluorescence polarization, GDP tracer | ADP-ribosylation factor GTPase-activating protein 1 (Rattus norvegicus), Q62848 | Arfgap1-stimulated ARF1 GTP hydrolysis, GDP FP detection | inhibition, % at 16.5 µM | actives 0.26% (n = 360,000);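 active means inhibition above a per-plate limit, mean inhibition of low control wells plus 3 SD, cut at about 25% in these data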;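 further: 0% = DMSO wells with enzyme and 100% = wells lacking Arfgap1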
Target sequence (Q62848 1-136 limits assumed): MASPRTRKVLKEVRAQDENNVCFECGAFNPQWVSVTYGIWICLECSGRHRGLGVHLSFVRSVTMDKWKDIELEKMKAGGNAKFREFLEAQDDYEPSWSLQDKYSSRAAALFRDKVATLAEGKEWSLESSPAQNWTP
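Repeats: one replicate per compound; assay system: rat Arfgap1 catalytic domain, aa 1-136; times: enzyme reaction 120 min at 25 °C after 20 min preincubation; detection: FP of antibody-bound GDP Alexa 633 tracer, ex 620/em 688 nm; benchmarks: high control wells lacking Arfgap1, low control full reaction with DMSO; reagent: human ARF1(Δ1-17)-GTP substrate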
ASAP1 GAP conf: ASAP1 GAP activity inhibitors, confirmation, biochemical, fluorescence polarization, human, triplicate. shares compounds with ASAP1 inh. ASAP1-stimulated Arf1 GTPase, GDP fluorescence polarization. inhibition, % at 16.5 µM. actives 37% (n = 620);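 active means mean inhibition over triplicates exceeds the hit threshold derived for the earlier primary screening run, cut at about 25% in these data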
Active calls of the source: *; · = no result given.

SMILES	CSN inh	ASAP1 inh	HNF4A DNA FP	ARFGAP1 inh	ASAP1 GAP conf
CCCS(=O)(=O)c1c(S(=O)(=O)CCC)c2cnccn2c1C(=O)c1ccc(Cl)cc1	-5	27*	-2	-5	7
CCOC(=O)c1sc(NC(=O)CNCc2cccnc2)c(C(=O)OCC)c1C	8	37*	3	12	1
C[C@H](O)[C@@H]1CN2CCc3c([nH]c4ccccc34)[C@@H]2C[C@@H]1N(C)CC1CCCCC1	·	10	·	2	·
CN(CC(=O)Nc1cccc(F)c1)C(=O)c1ccccc1-n1cnnn1	-8	-3	-1	-8	·
CCOc1ccc(Br)cc1S(=O)(=O)Nc1ccc(C(=O)OCC(=O)N(C)c2ccccc2)cc1	3	26*	0	0	10
COc1ccc([C@H]2CN(c3ccc(OC)cc3)C(=O)[C@@H]2CC(=O)Nc2ccccc2)cc1	1	28*	3	0	5
COc1ccc(CNc2oc(-c3cccc4ccccc34)nc2P(=O)(OC)OC)cc1	9	12	3	1	·
COc1cc2cc(C(c3nnnn3C3CCCC3)N3CCCCC3)c(=O)[nH]c2cc1OC (stereo not drawn)	1	-7	-3	1	·
COc1ccc(OCc2cc(C(=O)NC3CCOCC3)no2)c2ccccc12	9	30*	1	0	2
Nc1nc2c(ncn2[C@@H]2O[C@H](C(=O)N[C@H](Cc3ccccc3)C(=O)NC3CCCCC3)[C@@H](O)[C@H]2O)c(=O)[nH]1	·	-2	·	-7	·
COc1cc2oc3ccc(C#Cc4ccccn4)cc3c(=O)c2cc1OC	9	31*	34	-6	40*
COc1ccc(C(C)=O)cc1COC(=O)c1ccc2c(c1)OCCO2	4	28*	3	-3	8
N#Cc1c(-c2cccc(Br)c2)cc(-c2cccnc2)nc1N	3	28*	3	-1	24
Cc1nc(SCc2nc3ccc(Cl)cc3[nH]2)c2oc3ccccc3c2n1	2	19	6	-1	·
CCCNC(=O)CN1CCN(c2cc3ccccc3c(Cl)n2)CC1	100*	-8	-5	-8	·
Cc1cc(N2CCN(C(=O)OC(C)(C)C)C[C@@H]2C)ccc1N1CCS(=O)(=O)CC1	·	-9	·	7	·
CCCCOc1ccc(C(=O)OCC(=O)N2CCOCC2)cc1	0	10	3	-6	·
COc1ccccc1CNc1nc(NCCOc2ccccc2)c2sccc2n1	2	25*	4	7	16
O=C(CN1C(=O)NC2(CCCC2)C1=O)Nc1cccc(Cl)c1	10	-7	2	6	·
CC1CCc2cccc3c2N1c1cc(C#N)c(C#N)cc1O3 (stereo not drawn)	8	27*	2	1	1
CC1=C(C(=O)OC(C)C)C2(O)C(=O)c3ccccc3C2(O)N1 (stereo not drawn)	0	-5	-1	19	·
CCOc1ccccc1CN1CCC(n2nccc2NC(=O)CCc2ccccc2)CC1	0	9	1	9	·
OC(COCc1ccccc1)CN1CCCCC1 (stereo not drawn)	5	-5	4	-5	·
O=C(N/N=C/c1cccnc1)c1cc2c(ccc3ccccc32)o1	55*	28*	1	25	55*
CCN1CCc2c(sc(NC(=O)c3ccc(S(=O)(=O)N4CCOCC4)cc3)c2C(N)=O)C1	1	8	6	9	·
SMILES	CSN inh	ASAP1 inh	HNF4A DNA FP	ARFGAP1 inh	ASAP1 GAP conf
CC(C)(C)c1ccc(C#C[C@@H]2C=C[C@@H](O)[C@@H](COC(=O)Nc3ccccc3)O2)cc1	·	-2	·	24	·
CC(=O)N1CCN(c2ccc(N3CCN(Cc4ccccc4)[C@@H](C)C3)c(C)c2)[C@@H](C)C1	·	5	·	2	·
Cc1ccc(C(=O)NCCC2=CCCCC2)cc1S(=O)(=O)N1CCCCC1	2	28*	-3	-1	5
Cc1ccc(C2=NC(=O)/C(=C/c3cc(O)c(O)c(Br)c3)S2)cc1	55	30*	-52	-10	69*
Cc1c(C)c2ccc(OCC(=O)Nc3cccnc3)c(C)c2oc1=O	0	5	1	5	·
Cc1ccc(C(=O)COC(=O)c2cn3ccccc3n2)cc1	1	-2	-1	-1	·
Cc1cccc(C)c1NC(=O)NCCSc1snnc1C	35*	10	-2	4	·
O=C(C1CCCN(Cc2ccccc2[N+](=O)[O-])C1)N1CCCC1 (stereo not drawn)	-2	27*	1	-9	3
NC(=O)c1ncn([C@@H]2O[C@H](C(=O)N[C@H](Cc3c[nH]c4ccccc34)C(=O)N3CCN(C(=O)N4CCCCC4)CC3)[C@@H](O)[C@H]2O)n1	·	9	·	-5	·
COCc1cc(=O)c2ccccc2o1	-9	9	-3	9	·
O=C(CCCN1C(=O)/C(=C\c2cccs2)SC1=S)Nc1ccccn1	6	-2	1	-12	·
Cc1ccc(N=C2NC(=O)CS2)cc1	7	-5	3	21	·
CCNC(=O)/C(C#N)=C/c1c(N2CC(C)OC(C)C2)nc2ccccn2c1=O (stereo not drawn)	1	49*	-3	-6	1
O=c1c2c(nc3cc(-c4ccccc4)[nH]n13)CCS2	-3	-17	0	4	·
C[C@H]1CN([C@@H](C)CO)C(=O)CCCn2cc(nn2)CO[C@@H]1CN(C)C(=O)Cc1ccccc1	1	4	-1	3	·
CC(=O)C1=C(C)OC2(O)c3ccccc3C(=O)C12O (stereo not drawn)	0	43*	4	14	9
Cc1cc(NC2=CC(=O)C(=O)c3ccccc32)no1	6	29*	0	1	10
CNS(=O)(=O)c1cccc(C(=O)OCC(=O)c2ccc(S(=O)(=O)N3CCCCC3)cc2)c1	-2	4	-1	-13	·
COc1ccc(/C=C2\Oc3cc(OC(=O)N4CCOCC4)ccc3C2=O)cc1	-1	33*	1	21	70*
COc1ccc(/C=N/NC(=O)Cn2c(Cc3ccc(OC)c(OC)c3)nc3ccccc32)cc1OC	3	31*	-1	-3	-1
COC(=O)c1cc2c(c3c4cc(OC)ccc4n(S(=O)(=O)c4cccc(C)c4)c13)C(=O)N(Cc1ccc(N(C)C)cc1)C2	·	-4	·	0	·
COc1ccccc1Oc1cc(F)nc(N)n1	-9	26*	-1	11	2

Source: PubChem BioAssay (several laboratories)
